Our source for the Displacement, Ki and ED50 values is ChEMBL document CHEMBL1127433, “N6-substituted adenosine receptor agonists. Synthesis and pharmacological activity as potent antinociceptive agents” (J Med Chem, 1994).

Bounds are passed on as bounds.

The first assay addresses T1, Adenosine receptor A1 (Rattus norvegicus) (UniProt P25099).
T1 sequence (whole entry): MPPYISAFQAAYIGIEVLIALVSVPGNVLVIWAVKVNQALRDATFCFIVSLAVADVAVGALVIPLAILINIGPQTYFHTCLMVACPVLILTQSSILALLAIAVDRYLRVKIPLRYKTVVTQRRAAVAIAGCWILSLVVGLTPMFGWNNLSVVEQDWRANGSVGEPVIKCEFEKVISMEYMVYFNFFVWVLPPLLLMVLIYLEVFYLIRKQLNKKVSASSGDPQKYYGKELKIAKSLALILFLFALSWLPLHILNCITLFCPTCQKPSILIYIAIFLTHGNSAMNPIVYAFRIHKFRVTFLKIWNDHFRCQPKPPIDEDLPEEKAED
The experiment in a line: Percent displacement from adenosine A1 receptor at 10e-5 M in rat brain membrane in vitro. It counts as cell membranes.
Details: not given
Compound `Cc1ccccc1Cn1cc(CCNc2ncnc3c2ncn3C2O[C@H](C(=O)NC3CC3)[C@@H](O)[C@H]2O)c2ccccc21` (stereo partly drawn) displayed a Displacement of 98%.
Same read-out and setting: as for `Cc1ccc(C)c(Cn2c(C)c(CCNc3ncnc4c3ncn4C3O[C@H](C(=O)NC4CC4)[C@@H](O)[C@H]3O)c3ccccc32)c1` (stereo partly drawn), the figure is 56%; as for `O=C(NC1CC1)[C@H]1OC(n2cnc3c(NCCc4c(-c5ccccc5)[nH]c5ccccc45)ncnc32)[C@H](O)[C@@H]1O` (stereo partly drawn), 84%.
Same read-out and setting: as for `Cn1cc(CCNc2ncnc3c2ncn3C2O[C@H](C(=O)NC3CC3)[C@@H](O)[C@H]2O)c2ccccc21` (stereo partly drawn), the figure is 99%.
On the same count and under the same terms, as for `CC(Cc1cn(C2CCCC2)c2ccccc12)Nc1ncnc2c1ncn2C1O[C@H](C(=O)NC2CC2)[C@@H](O)[C@H]1O` (stereo partly drawn), the figure is 96%.
For the compound `O=C(NC1CC1)[C@H]1OC(n2cnc3c(NCCc4cn(CCN5CCOCC5)c5ccccc45)ncnc32)[C@H](O)[C@@H]1O` (stereo partly drawn), the Displacement turned out to be 100%.
On the same count and under the same terms, next, `O=C(NC1CC1)[C@H]1OC(n2cnc3c(NCCc4cn(Cc5ccc(Cl)s5)c5ccccc45)ncnc32)[C@H](O)[C@@H]1O` (stereo partly drawn): 100%; `COc1ccc2c(c1)c(CCNc1ncnc3c1ncn3C1O[C@H](C(=O)NC3CC3)[C@@H](O)[C@H]1O)cn2Cc1cc(C)ccc1C` (stereo partly drawn): 100%; `COc1ccc(Cn2cc(CCNc3ncnc4c3ncn4C3O[C@H](C(=O)NC4CC4)[C@@H](O)[C@H]3O)c3ccccc32)cc1` (stereo partly drawn): 98%.

The target in another assay is T2, Adenosine receptor A1 (Rattus norvegicus, UniProt P25099).
T2 sequence (P25099 whole entry): T1 sequence (whole entry)
The experiment in a line: Binding affinity for adenosine A1 receptor in vitro using rat brain membranes. The format is cell membranes.
Details: not given
The procedure, abridged: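 Whole rat brain membranes, homogenized in 50 mM Tris-HCl pH 7.4 and spun at 1090g then 48000g, pretreated with adenosine deaminase 1 U/mL for 30 min. Nonspecific binding defined with 10 μM PIA. Separated by GF/B filtration and scintillation counted, in triplicate. IC50 from log-logit regression, Ki via Cheng-Prusoff, one experiment.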
The Ki is the equilibrium dissociation constant of an inhibitor or competing ligand from its target. Read a high Ki as lower affinity. In the case of `O=C(NC1CC1)[C@H]1OC(n2cnc3c(NCCc4cn(Cc5ccccn5)c5ccccc45)ncnc32)[C@H](O)[C@@H]1O` (stereo partly drawn), the affinity, expressed as Ki, was 39 nM.

The test system of another assay is Mus musculus. The experiment in a line: Effective dose for phenylbenzoquinone-induced writhing in mice after peroral administration expressed as analgesic activity. It counts as functional. The settings on record: po. The procedure, abridged:
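Mice dosed orally (0.5 mL/20 g); 1 h later given 0.02% phenylbenzoquinone in hydroalcoholic solution ip (0.20-0.24 mL). Writhings and stretches counted from minute 5 to minute 10. Six animals per group. Inhibition taken against the control mean; ED50 (50% decrease) by linear regression.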
By ED50 is commonly meant the midpoint of the dose-response relation. A low value points to greater potency. As for `Cc1ccccc1Cn1cc(CCNc2ncnc3c2ncn3C2O[C@H](C(=O)NC3CC3)[C@@H](O)[C@H]2O)c2ccccc21` (stereo partly drawn), the ED50 is below 3 mg/kg.
On the same count and under the same terms, as for `Cc1ccc(C)c(Cn2c(C)c(CCNc3ncnc4c3ncn4C3O[C@H](C(=O)NC4CC4)[C@@H](O)[C@H]3O)c3ccccc32)c1` (stereo partly drawn), the figure is 1.2 mg/kg.
For `O=C(NC1CC1)[C@H]1OC(n2cnc3c(NCCc4c(-c5ccccc5)[nH]c5ccccc45)ncnc32)[C@H](O)[C@@H]1O` (stereo partly drawn), it took a dose of 27.1 mg/kg to reach the 50% effect level (ED50).
The compound `Cn1cc(CCNc2ncnc3c2ncn3C2O[C@H](C(=O)NC3CC3)[C@@H](O)[C@H]2O)c2ccccc21` (stereo partly drawn) showed an ED50 of 3 mg/kg.
On the same count and under the same terms, as for `CC(Cc1cn(C2CCCC2)c2ccccc12)Nc1ncnc2c1ncn2C1O[C@H](C(=O)NC2CC2)[C@@H](O)[C@H]1O` (stereo partly drawn), the figure is 2.2 mg/kg.
In turn, `O=C(NC1CC1)[C@H]1OC(n2cnc3c(NCCc4cn(CCN5CCOCC5)c5ccccc45)ncnc32)[C@H](O)[C@@H]1O` (stereo partly drawn) had an ED50 above 30 mg/kg.
The same measure, in the same setting: as for `O=C(NC1CC1)[C@H]1OC(n2cnc3c(NCCc4cn(Cc5ccc(Cl)s5)c5ccccc45)ncnc32)[C@H](O)[C@@H]1O` (stereo partly drawn), the figure is 26.2 mg/kg; as for `COc1ccc2c(c1)c(CCNc1ncnc3c1ncn3C1O[C@H](C(=O)NC3CC3)[C@@H](O)[C@H]1O)cn2Cc1cc(C)ccc1C` (stereo partly drawn), 46.3 mg/kg; as for `COc1ccc(Cn2cc(CCNc3ncnc4c3ncn4C3O[C@H](C(=O)NC4CC4)[C@@H](O)[C@H]3O)c3ccccc32)cc1` (stereo partly drawn), 71.6 mg/kg.

A further assay addresses Adenosine A2 receptor (Rattus norvegicus, UniProt P29276+P30543). The experiment in a line: Binding affinity for adenosine A2 receptor in vitro using rat striatal membrane. The format is cell membranes.
Details: not given
The procedure, abridged:
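Rat striatal membranes in 50 mM Tris-HCl, 10 mM MgCl2, pH 7.7, adenosine deaminase treated (1 U/mL, 30 min). Incubated with [3H]NECA (4 nM, 50 μL) plus 0.11 μM cyclopentyladenosine and competitor for 60 min at 25 °C. Nonspecific binding defined with 5 μM NECA. GF/B filtration, scintillation counting, triplicate. IC50 from log-logit regression, Ki via Cheng-Prusoff, one experiment.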
As for `O=C(NC1CC1)[C@H]1OC(n2cnc3c(NCCc4cn(Cc5ccccn5)c5ccccc45)ncnc32)[C@H](O)[C@@H]1O` (stereo partly drawn), the Ki came out at 390 nM.
Compound `Cn1cc(CCNc2ncnc3c2ncn3C2O[C@H](C(=O)NC3CC3)[C@@H](O)[C@H]2O)c2ccccc21` (stereo partly drawn) returned a Ki of 270 nM.

The next assay concerns the target T3, Adenosine A2 receptor (Rattus norvegicus) (UniProt P29276+P30543). The experiment in a line: Percent displacement from adenosine A2 receptor at 10e-5 M in rat striatal membrane in vitro. The format is cell membranes.
Details: not given
`Cc1ccccc1Cn1cc(CCNc2ncnc3c2ncn3C2O[C@H](C(=O)NC3CC3)[C@@H](O)[C@H]2O)c2ccccc21` (stereo partly drawn) registered a Displacement of 93%.
As to `Cc1ccc(C)c(Cn2c(C)c(CCNc3ncnc4c3ncn4C3O[C@H](C(=O)NC4CC4)[C@@H](O)[C@H]3O)c3ccccc32)c1` (stereo partly drawn), the Displacement is 60%.
Regarding `O=C(NC1CC1)[C@H]1OC(n2cnc3c(NCCc4c(-c5ccccc5)[nH]c5ccccc45)ncnc32)[C@H](O)[C@@H]1O` (stereo partly drawn), the Displacement was determined as 71%.
Same read-out and setting: next, `Cn1cc(CCNc2ncnc3c2ncn3C2O[C@H](C(=O)NC3CC3)[C@@H](O)[C@H]2O)c2ccccc21` (stereo partly drawn): 91%; `CC(Cc1cn(C2CCCC2)c2ccccc12)Nc1ncnc2c1ncn2C1O[C@H](C(=O)NC2CC2)[C@@H](O)[C@H]1O` (stereo partly drawn): 85%.
Still for that read-out and setting: next, `O=C(NC1CC1)[C@H]1OC(n2cnc3c(NCCc4cn(CCN5CCOCC5)c5ccccc45)ncnc32)[C@H](O)[C@@H]1O` (stereo partly drawn): 88%.
Regarding `O=C(NC1CC1)[C@H]1OC(n2cnc3c(NCCc4cn(Cc5ccc(Cl)s5)c5ccccc45)ncnc32)[C@H](O)[C@@H]1O` (stereo partly drawn), the Displacement turned out to be 82%.
On the same count and under the same terms, next, `COc1ccc2c(c1)c(CCNc1ncnc3c1ncn3C1O[C@H](C(=O)NC3CC3)[C@@H](O)[C@H]1O)cn2Cc1cc(C)ccc1C` (stereo partly drawn): 91%.
The compound `COc1ccc(Cn2cc(CCNc3ncnc4c3ncn4C3O[C@H](C(=O)NC4CC4)[C@@H](O)[C@H]3O)c3ccccc32)cc1` (stereo partly drawn) showed a Displacement of 100%.

The target in the next assay is T1, Adenosine receptor A1 (Rattus norvegicus). The experiment in a line: Percent displacement from adenosine A1 receptor at 10e-7 M in rat brain membrane in vitro.
Details: not given
It counts as cell membranes.
In turn, `Cc1ccccc1Cn1cc(CCNc2ncnc3c2ncn3C2O[C@H](C(=O)NC3CC3)[C@@H](O)[C@H]2O)c2ccccc21` (stereo partly drawn) registered a Displacement of 40%.
`Cc1ccc(C)c(Cn2c(C)c(CCNc3ncnc4c3ncn4C3O[C@H](C(=O)NC4CC4)[C@@H](O)[C@H]3O)c3ccccc32)c1` (stereo partly drawn): the Displacement was 5%.
`O=C(NC1CC1)[C@H]1OC(n2cnc3c(NCCc4c(-c5ccccc5)[nH]c5ccccc45)ncnc32)[C@H](O)[C@@H]1O` (stereo partly drawn): the Displacement is 20%.
Still for that read-out and setting: as for `Cn1cc(CCNc2ncnc3c2ncn3C2O[C@H](C(=O)NC3CC3)[C@@H](O)[C@H]2O)c2ccccc21` (stereo partly drawn), the figure is 76%; as for `CC(Cc1cn(C2CCCC2)c2ccccc12)Nc1ncnc2c1ncn2C1O[C@H](C(=O)NC2CC2)[C@@H](O)[C@H]1O` (stereo partly drawn), 45%.
Same read-out and setting: next, `O=C(NC1CC1)[C@H]1OC(n2cnc3c(NCCc4cn(CCN5CCOCC5)c5ccccc45)ncnc32)[C@H](O)[C@@H]1O` (stereo partly drawn): 52%; `O=C(NC1CC1)[C@H]1OC(n2cnc3c(NCCc4cn(Cc5ccc(Cl)s5)c5ccccc45)ncnc32)[C@H](O)[C@@H]1O` (stereo partly drawn): 47%; `COc1ccc2c(c1)c(CCNc1ncnc3c1ncn3C1O[C@H](C(=O)NC3CC3)[C@@H](O)[C@H]1O)cn2Cc1cc(C)ccc1C` (stereo partly drawn): 16%.
Same read-out and setting: next, `COc1ccc(Cn2cc(CCNc3ncnc4c3ncn4C3O[C@H](C(=O)NC4CC4)[C@@H](O)[C@H]3O)c3ccccc32)cc1` (stereo partly drawn): 42%.

Another assay concerns the target T3, Adenosine A2 receptor (Rattus norvegicus). As to the kind of experiment: Percent displacement from adenosine A2 receptor at 10e-7 M in rat striatal membrane in vitro. The format is cell membranes. The settings on record: Striatum.
As to `Cc1ccccc1Cn1cc(CCNc2ncnc3c2ncn3C2O[C@H](C(=O)NC3CC3)[C@@H](O)[C@H]2O)c2ccccc21` (stereo partly drawn), the Displacement was determined as 27%.
The same measure, in the same setting: as for `Cc1ccc(C)c(Cn2c(C)c(CCNc3ncnc4c3ncn4C3O[C@H](C(=O)NC4CC4)[C@@H](O)[C@H]3O)c3ccccc32)c1` (stereo partly drawn), the figure is 7%; as for `O=C(NC1CC1)[C@H]1OC(n2cnc3c(NCCc4c(-c5ccccc5)[nH]c5ccccc45)ncnc32)[C@H](O)[C@@H]1O` (stereo partly drawn), 10%; as for `Cn1cc(CCNc2ncnc3c2ncn3C2O[C@H](C(=O)NC3CC3)[C@@H](O)[C@H]2O)c2ccccc21` (stereo partly drawn), 29%.
Regarding `CC(Cc1cn(C2CCCC2)c2ccccc12)Nc1ncnc2c1ncn2C1O[C@H](C(=O)NC2CC2)[C@@H](O)[C@H]1O` (stereo partly drawn), the Displacement came to 21%.
Still for that read-out and setting: as for `O=C(NC1CC1)[C@H]1OC(n2cnc3c(NCCc4cn(CCN5CCOCC5)c5ccccc45)ncnc32)[C@H](O)[C@@H]1O` (stereo partly drawn), the figure is 20%.
For the compound `O=C(NC1CC1)[C@H]1OC(n2cnc3c(NCCc4cn(Cc5ccc(Cl)s5)c5ccccc45)ncnc32)[C@H](O)[C@@H]1O` (stereo partly drawn), the Displacement is 6%.
Still for that read-out and setting: next, `COc1ccc2c(c1)c(CCNc1ncnc3c1ncn3C1O[C@H](C(=O)NC3CC3)[C@@H](O)[C@H]1O)cn2Cc1cc(C)ccc1C` (stereo partly drawn): 17%; `COc1ccc(Cn2cc(CCNc3ncnc4c3ncn4C3O[C@H](C(=O)NC4CC4)[C@@H](O)[C@H]3O)c3ccccc32)cc1` (stereo partly drawn): 59%.
